Holding throughout (assay type): cell-based
For data set [1], the target named is T1, Potassium voltage-gated channel subfamily KQT member 1 (Homo sapiens, UniProt P51787).
T1 sequence (P51787 whole entry): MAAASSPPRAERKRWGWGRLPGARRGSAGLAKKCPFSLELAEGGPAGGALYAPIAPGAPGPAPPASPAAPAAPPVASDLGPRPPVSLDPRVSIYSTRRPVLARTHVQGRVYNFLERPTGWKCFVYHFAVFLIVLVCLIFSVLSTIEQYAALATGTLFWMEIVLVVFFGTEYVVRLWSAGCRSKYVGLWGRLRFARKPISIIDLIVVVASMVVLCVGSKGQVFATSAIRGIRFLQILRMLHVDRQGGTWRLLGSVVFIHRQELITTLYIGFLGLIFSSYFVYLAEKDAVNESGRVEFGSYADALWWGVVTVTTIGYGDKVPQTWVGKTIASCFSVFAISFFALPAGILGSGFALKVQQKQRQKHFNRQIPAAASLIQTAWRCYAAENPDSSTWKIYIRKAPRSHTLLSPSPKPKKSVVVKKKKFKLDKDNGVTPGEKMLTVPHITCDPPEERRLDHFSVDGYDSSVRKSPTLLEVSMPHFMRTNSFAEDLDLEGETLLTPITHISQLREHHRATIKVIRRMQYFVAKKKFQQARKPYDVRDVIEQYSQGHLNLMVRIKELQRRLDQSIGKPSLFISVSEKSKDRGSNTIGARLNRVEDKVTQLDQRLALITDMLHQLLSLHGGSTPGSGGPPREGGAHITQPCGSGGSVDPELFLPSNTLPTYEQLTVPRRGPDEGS
Description: Activity at human KCNQ1 expressed in CHOK1 cells assessed as ratio of amplitude of outward current in presence of test compound to amplitude of outward current in absence of test compound at 10 uM at -10 mV by whole cell patch clamp assay. The method, boiled down: (§1)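 CHO-K1 cells individually transfected with a single KCNQ subtype; whole-cell voltage clamp. Held at −80 mV, stepped from −90 to +60 mV in 10 mV increments (1500 ms), then to −120 mV for 500 ms. Outward current at −10 or +60 mV measured before (I0) and after (I) 10 μM compound; I/I0 >1 counts as activation. More than four cells per compound.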

Data set [2] concerns the target T2, Potassium voltage-gated channel subfamily KQT member 4 (Homo sapiens) (UniProt P56696).
T2 sequence (whole entry): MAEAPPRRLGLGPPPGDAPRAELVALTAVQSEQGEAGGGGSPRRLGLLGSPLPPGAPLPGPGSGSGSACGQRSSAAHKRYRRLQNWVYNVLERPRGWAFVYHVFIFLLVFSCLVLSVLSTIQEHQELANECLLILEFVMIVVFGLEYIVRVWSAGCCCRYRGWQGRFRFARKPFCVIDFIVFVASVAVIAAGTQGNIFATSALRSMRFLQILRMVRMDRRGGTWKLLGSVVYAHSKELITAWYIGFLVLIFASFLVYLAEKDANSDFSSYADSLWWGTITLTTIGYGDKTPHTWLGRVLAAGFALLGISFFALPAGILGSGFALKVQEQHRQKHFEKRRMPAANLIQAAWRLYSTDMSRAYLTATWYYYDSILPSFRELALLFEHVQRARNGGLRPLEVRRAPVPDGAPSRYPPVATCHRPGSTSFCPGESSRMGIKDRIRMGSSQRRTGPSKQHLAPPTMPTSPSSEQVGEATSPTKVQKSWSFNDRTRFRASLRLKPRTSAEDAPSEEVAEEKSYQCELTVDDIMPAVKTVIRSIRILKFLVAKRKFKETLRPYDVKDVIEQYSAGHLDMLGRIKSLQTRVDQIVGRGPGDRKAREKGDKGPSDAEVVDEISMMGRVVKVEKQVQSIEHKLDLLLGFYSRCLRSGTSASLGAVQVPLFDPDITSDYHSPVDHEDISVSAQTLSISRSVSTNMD
In words: (§2) Activation of human homomeric KCNQ4 expressed in CHOK1 cells at -10 mV by whole cell patch clamp assay. Put shortly: (§3)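 Whole-cell voltage clamp of CHO-K1 cells expressing homomeric KCNQ4. Holding potential −80 mV with depolarizing steps; current read at −10 mV before and after compound at several concentrations. EC50 derived from the concentration–response relationship, with the Hill coefficient reported.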
Background: In patch-clamp work, channel activity is measured electrically.

Data set [3] deals with T3, Potassium voltage-gated channel subfamily KQT member 4 (Homo sapiens, UniProt P56696).
T3 sequence (P56696 whole entry): T2 sequence (whole entry)
The description is as §2. The method, boiled down: as §3

In data set [4] the target is T2, Potassium voltage-gated channel subfamily KQT member 4 (Homo sapiens). In words: Activity at human KCNQ4 expressed in CHOK1 cells assessed as ratio of amplitude of outward current in presence of test compound to amplitude of outward current in absence of test compound at 10 uM at -10 mV by whole cell patch clamp assay. Put shortly: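 CHO-K1 cells expressing the channel, whole-cell voltage clamp, compound at 10 μM. Read-out is the outward current ratio I/I0 with and without compound, taken at −10 mV. I/I0 > 1 counts as activation and < 1 as inhibition. More than four cells per compound.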

Data set [5] concerns the target T1, Potassium voltage-gated channel subfamily KQT member 1. Description: Activity at human KCNQ1 expressed in CHOK1 cells assessed as ratio of amplitude of outward current in presence of test compound to amplitude of outward current in absence of test compound at 10 uM at +60 mV by whole cell patch clamp assay. The method, boiled down: as §1
The target of data set [6] is T2, Potassium voltage-gated channel subfamily KQT member 4 (Homo sapiens). Description: Effect on voltage-dependent activation of human KCNQ4 expressed in CHOK1 cells assessed as negative shift in current activation curve at 10 uM by whole cell patch clamp assay.

The source made the active and inactive calls. The rule behind the calls is not given here.

As for `C#CCN(Cc1ccc(F)cc1)c1ccc(NC(=O)OCC)c(NC(=O)OCC)c1`, the Ratio worked out at 1 in data set [1], 5.68 in data set [4] and 1 in data set [5]. Also, in data set [2], the Activity result is “Dose-dependent effect”. The molecule further returned an EC50 in data set [3] of 0.89 µM. Further, the result in data set [6] was inactive.

A word on the EC50: it is the midpoint of the concentration-response curve. High values mean a need for much substance, low ones an effect from little substance.

The record behind these values is ChEMBL document CHEMBL4382285, “Discovery of Novel Retigabine Derivatives as Potent KCNQ4 and KCNQ5 Channel Agonists with Improved Specificity” (ACS Med Chem Lett, 2019).
